Measurements from ChEMBL document CHEMBL5724801, “EUbOPEN Chemogenomics Library - Multiplex” (2024).
Where “and” joins values, the source holds several entries; their conditions need not be identical. Equal values may be shown once.

Tested on: Fibroblast
Assay: Multiplex assay against human fibroblast
Assay type: toxicity, cell-based
Procedure, shortened: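 Imaging took place on a CQ1 microscope at 37°C and 5% CO2 once compound had been added to live cells stained at seeding with Hoechst33342, BioTracker Green Microtubule Cytoskeleton Dye, MitoTracker Red and Annexin V Alexa Fluor 680. CellPathfinder machine-learning gating classed cells as Hoechst high-intensity objects or normal cells, classed normal cells as having healthy, pyknosed or fragmented nuclei, and classed pyknosed cells as mitotic or apoptotic. Tubulin, mitochondrial-mass and membrane-permeability phenotypes are per cents of the healthy-nucleus cells.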

[1] = 12 h, 1 µM, compound concentration 1 uM
[2] = 12 h, 10 µM, compound concentration 10 uM
[3] = 24 h, 1 µM, compound concentration 1 uM
[4] = 24 h, 10 µM, compound concentration 10 uM
[5] = 48 h, 1 µM, compound concentration 1 uM
[6] = 48 h, 10 µM, compound concentration 10 uM

SMILES: CN1CC[C@@]23CCCC[C@@H]2[C@@H]1Cc1ccc(O)cc13.O=C(O)C(O)C(O)C(=O)O
- Population Apoptotic (%) [1]: 6.98% and 13.16%
- Population Fragmented Nuclei (%) [1]: 5.26% and 4.9%
- Population Healthy Nuclei (%) [1]: 69.59% and 79.59%
- Population Hoechst High Intensity Objects (%) [1]: 0%
- Population Membrane Permeable-Phenotype (%) [1]: 1.68% and 2.05%
- Population Mitochondria Different-Phenotype (%) [1]: 8.4% and 8.21%
- Population Mitotic Cells (%) [1]: 93.02% and 86.84%
- Population Normal (%) [1]: 100%
- Population Pyknosed Nuclei (%) [1]: 25.15% and 15.51%
- Population Tubulin-Different-Phenotype (%) [1]: 15.97% and 20.51%
- Total Cell Count [1]: 171 and 245
- Population Apoptotic (%) [2]: 8.2% and 12.82%
- Population Fragmented Nuclei (%) [2]: 8.77% and 7.24%
- Population Healthy Nuclei (%) [2]: 64.47% and 79.31%
- Population Hoechst High Intensity Objects (%) [2]: 0%
- Population Membrane Permeable-Phenotype (%) [2]: 2.72% and 2.17%
- Population Mitochondria Different-Phenotype (%) [2]: 6.12% and 5.65%
- Population Mitotic Cells (%) [2]: 91.8% and 87.18%
- Population Normal (%) [2]: 100%
- Population Pyknosed Nuclei (%) [2]: 26.75% and 13.45%
- Population Tubulin-Different-Phenotype (%) [2]: 14.29% and 18.26%
- Total Cell Count [2]: 228 and 290
- Population Apoptotic (%) [3]: 13.16% and 10.71%
- Population Fragmented Nuclei (%) [3]: 6.63% and 3.19%
- Population Healthy Nuclei (%) [3]: 72.38% and 85.66%
- Population Hoechst High Intensity Objects (%) [3]: 0%
- Population Membrane Permeable-Phenotype (%) [3]: 0% and 2.79%
- Population Mitochondria Different-Phenotype (%) [3]: 9.92% and 5.12%
- Population Mitotic Cells (%) [3]: 86.84% and 89.29%
- Population Normal (%) [3]: 100%
- Population Pyknosed Nuclei (%) [3]: 20.99% and 11.16%
- Population Tubulin-Different-Phenotype (%) [3]: 17.56% and 14.88%
- Total Cell Count [3]: 181 and 251
- Population Apoptotic (%) [4]: 17.74% and 18.92%
- Population Fragmented Nuclei (%) [4]: 9.16% and 7.39%
- Population Healthy Nuclei (%) [4]: 68.13% and 79.58%
- Population Hoechst High Intensity Objects (%) [4]: 0%
- Population Membrane Permeable-Phenotype (%) [4]: 2.15% and 2.21%
- Population Mitochondria Different-Phenotype (%) [4]: 5.38% and 4.42%
- Population Mitotic Cells (%) [4]: 82.26% and 81.08%
- Population Normal (%) [4]: 100%
- Population Pyknosed Nuclei (%) [4]: 22.71% and 13.03%
- Population Tubulin-Different-Phenotype (%) [4]: 19.89% and 17.7%
- Total Cell Count [4]: 273 and 284
- Population Apoptotic (%) [5]: 30.77% and 40%
- Population Fragmented Nuclei (%) [5]: 9.57% and 5.1%
- Population Healthy Nuclei (%) [5]: 84.21% and 89.02%
- Population Hoechst High Intensity Objects (%) [5]: 0%
- Population Membrane Permeable-Phenotype (%) [5]: 0.57% and 3.52%
- Population Mitotic Cells (%) [5]: 69.23% and 60%
- Population Normal (%) [5]: 100%
- Population Pyknosed Nuclei (%) [5]: 6.22% and 5.88%
- Population Tubulin-Different-Phenotype (%) [5]: 6.82% and 14.54%
- Total Cell Count [5]: 209 and 255
- Population Apoptotic (%) [6]: 15.38% and 35.29%
- Population Fragmented Nuclei (%) [6]: 6.34% and 8.95%
- Population Healthy Nuclei (%) [6]: 88.81% and 85.62%
- Population Hoechst High Intensity Objects (%) [6]: 0%
- Population Membrane Permeable-Phenotype (%) [6]: 0.84% and 4.1%
- Population Mitochondria Different-Phenotype (%) [6]: 6.72% and 1.87%
- Population Mitotic Cells (%) [6]: 84.62% and 64.71%
- Population Normal (%) [6]: 100%
- Population Pyknosed Nuclei (%) [6]: 4.85% and 5.43%
- Population Tubulin-Different-Phenotype (%) [6]: 7.56% and 19.4%
- Total Cell Count [6]: 268 and 313

SMILES: CCn1c(-c2ccncc2)cc2c1CCNC2=O
- Population Apoptotic (%) [1]: 13.79% and 16.67%
- Population Fragmented Nuclei (%) [1]: 13.56% and 3.83%
- Population Healthy Nuclei (%) [1]: 70.06% and 79.78%
- Population Hoechst High Intensity Objects (%) [1]: 0%
- Population Membrane Permeable-Phenotype (%) [1]: 2.42% and 2.74%
- Population Mitochondria Different-Phenotype (%) [1]: 8.06% and 6.85%
- Population Mitotic Cells (%) [1]: 86.21% and 83.33%
- Population Normal (%) [1]: 100%
- Population Pyknosed Nuclei (%) [1]: 16.38% and 16.39%
- Population Tubulin-Different-Phenotype (%) [1]: 12.9% and 11.64%
- Total Cell Count [1]: 177 and 183
- Population Healthy Nuclei (%) [2]: 69.44% and 89.58%
- Population Hoechst High Intensity Objects (%) [2]: 0%
- Population Membrane Permeable-Phenotype (%) [2]: 6.4% and 2.91%
- Population Mitochondria Different-Phenotype (%) [2]: 11.2% and 12.79%
- Population Mitotic Cells (%) [2]: 88.89% and 60%
- Population Normal (%) [2]: 100%
- Population Pyknosed Nuclei (%) [2]: 15% and 7.81%
- Population Tubulin-Different-Phenotype (%) [2]: 12% and 12.79%
- Total Cell Count [2]: 180 and 192
- Population Apoptotic (%) [3]: 19.51% and 13.16%
- Population Healthy Nuclei (%) [3]: 62.05% and 74.05%
- Population Hoechst High Intensity Objects (%) [3]: 0%
- Population Membrane Permeable-Phenotype (%) [3]: 4.96% and 1.46%
- Population Mitochondria Different-Phenotype (%) [3]: 7.44% and 7.3%
- Population Mitotic Cells (%) [3]: 80.49% and 86.84%
- Population Normal (%) [3]: 100%
- Population Pyknosed Nuclei (%) [3]: 21.03% and 20.54%
- Population Tubulin-Different-Phenotype (%) [3]: 16.53% and 14.6%
- Total Cell Count [3]: 195 and 185
- Population Healthy Nuclei (%) [4]: 70.39% and 84.97%
- Population Hoechst High Intensity Objects (%) [4]: 0%
- Population Membrane Permeable-Phenotype (%) [4]: 7.14% and 3.66%
- Population Mitochondria Different-Phenotype (%) [4]: 6.35% and 12.8%
- Population Mitotic Cells (%) [4]: 92.86% and 57.69%
- Population Normal (%) [4]: 100%
- Population Pyknosed Nuclei (%) [4]: 15.64% and 13.47%
- Population Tubulin-Different-Phenotype (%) [4]: 10.32% and 17.07%
- Total Cell Count [4]: 179 and 193
- Population Apoptotic (%) [5]: 33.33%
- Population Fragmented Nuclei (%) [5]: 17.79% and 7.69%
- Population Healthy Nuclei (%) [5]: 75% and 86.54%
- Population Hoechst High Intensity Objects (%) [5]: 0%
- Population Membrane Permeable-Phenotype (%) [5]: 3.85% and 5%
- Population Mitotic Cells (%) [5]: 66.67%
- Population Normal (%) [5]: 100%
- Population Pyknosed Nuclei (%) [5]: 7.21% and 5.77%
- Population Tubulin-Different-Phenotype (%) [5]: 23.08% and 22.22%
- Total Cell Count [5]: 208
- Population Apoptotic (%) [6]: 11.76% and 35.14%
- Population Fragmented Nuclei (%) [6]: 16.11% and 6.99%
- Population Healthy Nuclei (%) [6]: 65% and 73.12%
- Population Hoechst High Intensity Objects (%) [6]: 0%
- Population Membrane Permeable-Phenotype (%) [6]: 0% and 11.03%
- Population Mitochondria Different-Phenotype (%) [6]: 20.51% and 11.76%
- Population Mitotic Cells (%) [6]: 88.24% and 64.86%
- Population Normal (%) [6]: 100%
- Population Pyknosed Nuclei (%) [6]: 18.89% and 19.89%
- Population Tubulin-Different-Phenotype (%) [6]: 6.84% and 18.38%
- Total Cell Count [6]: 180 and 186

SMILES: O=C1NC(NC23CC4CC(CC(C4)C2)C3)=N/C1=C\c1ccc2ncsc2c1
- Population Apoptotic (%) [1]: 51.97% and 44.44%
- Population Fragmented Nuclei (%) [1]: 23.55% and 19.79%
- Population Healthy Nuclei (%) [1]: 57.53% and 66.62%
- Population Hoechst High Intensity Objects (%) [1]: 0%
- Population Membrane Permeable-Phenotype (%) [1]: 1.3% and 2.27%
- Population Mitochondria Different-Phenotype (%) [1]: 3.63% and 2.49%
- Population Mitotic Cells (%) [1]: 48.03% and 55.56%
- Population Normal (%) [1]: 100%
- Population Pyknosed Nuclei (%) [1]: 18.93% and 13.6%
- Population Tubulin-Different-Phenotype (%) [1]: 8.81% and 11.79%
- Total Cell Count [1]: 671 and 662
- Population Apoptotic (%) [2]: 45.21% and 45.31%
- Population Fragmented Nuclei (%) [2]: 36.23% and 36.1%
- Population Healthy Nuclei (%) [2]: 32.66% and 30.01%
- Population Hoechst High Intensity Objects (%) [2]: 28.04% and 33.79%
- Population Membrane Permeable-Phenotype (%) [2]: 0.36% and 0.46%
- Population Mitochondria Different-Phenotype (%) [2]: 0%
- Population Mitotic Cells (%) [2]: 54.79% and 54.69%
- Population Normal (%) [2]: 71.96% and 66.21%
- Population Pyknosed Nuclei (%) [2]: 31.11% and 33.89%
- Population Tubulin-Different-Phenotype (%) [2]: 0.73% and 7.37%
- Total Cell Count [2]: 1166 and 1092
- Population Apoptotic (%) [3]: 49.15% and 52.44%
- Population Fragmented Nuclei (%) [3]: 25.03% and 19.5%
- Population Healthy Nuclei (%) [3]: 59% and 67.8%
- Population Hoechst High Intensity Objects (%) [3]: 0% and 0.15%
- Population Membrane Permeable-Phenotype (%) [3]: 2.52% and 1.37%
- Population Mitochondria Different-Phenotype (%) [3]: 0.92% and 0.91%
- Population Mitotic Cells (%) [3]: 50.85% and 47.56%
- Population Normal (%) [3]: 100% and 99.85%
- Population Pyknosed Nuclei (%) [3]: 15.97% and 12.69%
- Population Tubulin-Different-Phenotype (%) [3]: 12.84% and 17.12%
- Total Cell Count [3]: 739 and 647
- Population Apoptotic (%) [4]: 48.2% and 49.02%
- Population Fragmented Nuclei (%) [4]: 28.62% and 33.38%
- Population Healthy Nuclei (%) [4]: 37.8% and 32.44%
- Population Hoechst High Intensity Objects (%) [4]: 27.11% and 32.18%
- Population Membrane Permeable-Phenotype (%) [4]: 0.64% and 0.41%
- Population Mitochondria Different-Phenotype (%) [4]: 0.32% and 0%
- Population Mitotic Cells (%) [4]: 51.8% and 50.98%
- Population Normal (%) [4]: 72.89% and 67.82%
- Population Pyknosed Nuclei (%) [4]: 33.57% and 34.18%
- Population Tubulin-Different-Phenotype (%) [4]: 1.6% and 2.89%
- Total Cell Count [4]: 1136 and 1100
- Population Apoptotic (%) [5]: 58.9% and 52.22%
- Population Fragmented Nuclei (%) [5]: 13.24% and 13.94%
- Population Healthy Nuclei (%) [5]: 69.8% and 71.47%
- Population Hoechst High Intensity Objects (%) [5]: 0%
- Population Membrane Permeable-Phenotype (%) [5]: 1.5% and 2.72%
- Population Mitochondria Different-Phenotype (%) [5]: 1.5% and 0.91%
- Population Mitotic Cells (%) [5]: 41.1% and 47.78%
- Population Normal (%) [5]: 100%
- Population Pyknosed Nuclei (%) [5]: 16.96% and 14.59%
- Population Tubulin-Different-Phenotype (%) [5]: 20.97% and 31.75%
- Total Cell Count [5]: 861 and 617
- Population Apoptotic (%) [6]: 50.75% and 49.7%
- Population Fragmented Nuclei (%) [6]: 29.22% and 30.74%
- Population Healthy Nuclei (%) [6]: 35.44% and 26.72%
- Population Hoechst High Intensity Objects (%) [6]: 25.71% and 37.77%
- Population Membrane Permeable-Phenotype (%) [6]: 0.6% and 0.49%
- Population Mitochondria Different-Phenotype (%) [6]: 0.6% and 0%
- Population Mitotic Cells (%) [6]: 49.25% and 50.3%
- Population Normal (%) [6]: 74.29% and 62.23%
- Population Pyknosed Nuclei (%) [6]: 35.34% and 42.54%
- Population Tubulin-Different-Phenotype (%) [6]: 1.19% and 2.91%
- Total Cell Count [6]: 1276 and 1239
